From PubChem BioAssay
CHRM5 agonist: CHRM5 agonism in calcium assay. P08912. CHO-K1 hM5 cells, Fluo-8 calcium fluorescence; 0% DMSO wells, 100% maximal acetylcholine response. activation, % at 3 µM. actives 0.19% (n = 360,000);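 active means activation above the run's mean over test compounds plus 3 SD, cut at about 23% in these data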;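 further: signal is peak over basal fluorescence ratio across the kinetic read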
CHRM1 antagonist: antagonists of human M1 muscarinic receptor; P11229; AID 588852; actives 1.3% (n = 360,000); inhibition, % at 3 µM; CHO-K1 hM1, Fluo-8 calcium fluorescence, ACh EC80 antagonist;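 active means percent inhibition above its own plate's cutoff, namely the mean of that plate's compound wells plus 3 SD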;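 further: peak over basal fluorescence ratio during 140 s after agonist addition; 0% = ACh EC80 plus DMSO and 100% = DMSO alone without agonist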
Target sequence (P11229 whole entry, looked up): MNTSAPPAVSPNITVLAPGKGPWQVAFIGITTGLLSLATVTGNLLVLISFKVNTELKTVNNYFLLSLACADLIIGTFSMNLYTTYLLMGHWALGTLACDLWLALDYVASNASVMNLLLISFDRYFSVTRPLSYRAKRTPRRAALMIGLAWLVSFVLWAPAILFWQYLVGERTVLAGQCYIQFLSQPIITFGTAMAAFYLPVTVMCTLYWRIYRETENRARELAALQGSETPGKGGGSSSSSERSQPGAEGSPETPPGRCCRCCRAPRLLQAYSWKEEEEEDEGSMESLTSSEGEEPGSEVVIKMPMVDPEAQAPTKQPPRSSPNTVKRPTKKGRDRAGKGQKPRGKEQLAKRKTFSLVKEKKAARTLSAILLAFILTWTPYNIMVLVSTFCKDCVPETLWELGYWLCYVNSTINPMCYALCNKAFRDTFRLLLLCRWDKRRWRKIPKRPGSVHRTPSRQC
M5 PAM: CHRM5 positive allosteric modulation; P08912; CHO-K1 hM5, Fluo-8 calcium, ACh EC20 PAM; 0% = ACh EC20, 100% = ACh EC100; activation, % at 3 µM; actives 0.3% (n = 360,000);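 active means activation above the run cutoff, the mean activation of all test compounds plus 3 SD, cut at about 18% in these data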
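Measured by: Fluo-8 calcium fluorescence; material: human M5 receptor in CHO-K1 cells; schedule: Post-acetylcholine fluorescence recording 140 s; benchmarks: low control EC20 acetylcholine (0%), high control EC100 acetylcholine (100%); read-out: Max/basal fluorescence ratio as % of EC20–EC100 ACh window; compound: single dose, 3 µM nominal final test concentration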
M5 antag: blocks acetylcholine activation of human M5 receptor; P08912; CHO-hM5 cells, Fluo-8 calcium fluorescence, ACh EC80; inhibition, % at 3 µM; actives 0.59% (n = 360,000); AID 624040;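 active means inhibition above a per-plate cutoff, the mean of that plate's test compounds plus 3 SD, cut at about 27% in these data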;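 further: 0% = acetylcholine EC80 with DMSO and 100% = DMSO without agonist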
M1 ag: human M1 muscarinic receptor agonism. CHO-K1 hM1, Fluo-8 calcium fluorescence, agonist mode; 0% DMSO, 100% acetylcholine EC100. AID 588814. P11229. activation, % at 3 µM. actives 0.33% (n = 360,000);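 active means activation above the run's mean compound activation plus 3 SD, cut at about 16% in these data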;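 further: peak over basal fluorescence ratio within a 140 s kinetic read after compound addition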
CHRM1 PAM: potentiates human M1 receptor response to acetylcholine; actives 0.088% (n = 360,000); AID 588819; CHO-K1 hM1, Fluo-8 calcium fluorescence, ACh EC20; 0% = ACh EC20, 100% = maximal ACh; activation, % at 3 µM; P11229; in the data active means activation above about 19%, passing the limit was not always enough
The depositor's hits bear a star; / = no result given; ! = not active in a repeat. An excerpt weighted towards active compounds, which were near 2% of everything screened.

SMILES	CHRM5 agonist	CHRM1 antagonist	M5 PAM	M5 antag	M1 ag	CHRM1 PAM
COc1ccc2cc(C3=CC(=O)CC(C)(C)C3=O)ccc2c1	1	10	-6	11	1	-19
COc1ccc(C(CNC(=O)CSc2ccccc2C)N(C)C)cc1 (centres undefined)	-6	-15	-7	20	-12	1
C[C@@H]1CN([C@@H](C)CO)C(=O)CCCn2nncc2CO[C@@H]1CN(C)S(=O)(=O)c1ccc(Oc2ccccc2)cc1	-3	-15	0	5	-10	5
Cc1cccc(C)c1NC(=O)C1(C)CSCC(=O)N1CCc1ccccc1 (centres undefined)	1	/	2	0	/	/
CC(C)(C)c1ccc(CC(=O)N2CCC2(C)C(=O)NS(=O)(=O)c2ccc(Cl)cc2)cc1 (centres undefined)	0	-14	-2	8	-3	5
CCCS(=O)(=O)NC(=O)C1(C)CCN(C(=O)c2ccc3c(c2)OCO3)C1 (centres undefined)	0	-12	1	-5	-1	7
O=C(CCN1C(=O)c2ccccc2C1=O)N(CCO)Cc1ccccc1	0	101*	6	0	-1	-27
CC1=C(C)/C(=N\OS(=O)(=O)c2ccc(C)cc2)C=CC1=O	13	31*	3	24	2	-10
Cn1c(-c2ccncc2)nc2ccccc21	0	-5	1	4	-5	3
O=C(CN1CCC(Cc2ccccc2)CC1)NC(=O)NCc1ccco1	-5	-32	16	-17	-3	20*
O=C(COc1ccccc1Cl)NC(=O)NC1CCCC1	-6	34*	5	-10	-9	-22
COc1cc(C=O)ccc1OC(=O)c1cccnc1	-2	-14	-14	30*	7	20
CCn1c(SCC(=O)Nc2ccccc2)nc2c1c(=O)n(C)c(=O)n2C	2	2	18*	1	1	-2
CCCCN1C(=O)C(=O)N(CC(=O)Nc2cc(Cl)ccc2OC)C1=O	7	-19	7	-11	1	28*
CN(C)c1ccc(/C=C/c2nc3ccccc3c(=O)n2-c2ccc(C(=O)O)cc2)cc1	26*	39*	-10	10	70*	-30
C(=C\c1ccccc1)/CN1CCN(C(c2cc3ccccc3o2)c2nnnn2C2CCCC2)CC1 (centres undefined)	-1	-1	-14	4	-6	-16
Cc1c(O)cc2c(c1O)C(=O)CC(c1ccccc1)O2 (centres undefined)	47*	102*	-17	84*	58*	-33
COC(=O)Cn1nnnc1-c1nc2cc(C)c(C)cc2[nH]c1=O	1	/	-6	0	/	/
Cc1ccc(CNc2nc3cc(-c4ccccc4)sc3c(=O)n2C)c(C)c1	3	-2	1	2	-2	2
O=C(OCCN1C(=O)c2ccccc2C1=O)c1ccco1	-8	-9	19*	-7	-2	4
CC(C)(C)C1c2[nH]c3ccccc3c2CCN1CCCn1cccn1 (centres undefined)	-5	1	-5	15	-10	-3
Cn1cc(CNC(=O)C2CCC(=O)N(Cc3ccccc3F)C2)cn1 (centres undefined)	-4	-16	8	-9	1	26*
Cc1ccc(-n2c(C)nc3c(cnn3-c3ccc(C)c(C)c3)c2=O)cc1C	4	10	-5	7	-5	-8
COc1ccc(C2C(C#N)=C(N)Oc3cc(O)ccc32)cc1OC (centres undefined)	-1	-7	-2	-10	-1	6
O=c1c2ccccc2[nH]c(=S)n1CCN1CCCC1	-7	1	3	0	-10	7
SMILES	CHRM5 agonist	CHRM1 antagonist	M5 PAM	M5 antag	M1 ag	CHRM1 PAM
Cc1ccc([N+](=O)[O-])c(OCCCN2CCC(Cc3ccccc3)CC2)c1	8	76*	-18	22	-9	-29
Cc1cc(NC(=O)CS(=O)(=O)c2cn(Cc3cccc(Cl)c3)c3ccccc23)no1	1	17	-5	2	26*	9
CCNC(=O)C1(C)CCN(C(=O)c2ccc(C#N)cc2)C1 (centres undefined)	0	-14	2	-6	-1	2
CCCNC(=O)C1CCN(S(=O)(=O)c2c(C)noc2/C=C\c2ccc(OC)cc2)CC1	1	-10	-5	3	-2	8
CC(NC(=O)c1ccccc1)C(=O)OCn1nnc2ccccc2c1=O (centres undefined)	-4	-7	20*	-8	-6	7
CCCn1c(SCC(=O)Nc2ccccc2Cl)nc(O)cc1=O	16	-13	-15	7	1	13
CCCc1nc2c(=O)[nH]c3ccccc3c2o1	0	-8	19*	1	1	10
COCCNC(=O)C1(C)CCCN(Cc2ccc(Cl)nc2)C1 (centres undefined)	0	-12	0	-2	-2	10
O=C1c2c(-c3ccc(Br)cc3)noc2CCN1Cc1cn(-c2ccccc2)nn1	2	/	4	2	/	/
CSc1ccccc1NC(=S)NCc1ccc(Cl)cc1	-5	26*	-3	8	-2	-10
CCc1ccc(NC(=O)C2CCN(S(=O)(=O)c3cccs3)CC2)cc1	0	-2	-1	10	-2	4
CCC1CCCCN1C(=O)c1cc(COc2ccc3ncccc3c2)on1 (centres undefined)	7	31	-29	41*	-1	-13
Cn1c(=O)c2c(nc(NCc3ccco3)n2C/C=C/c2ccccc2)n(C)c1=O	4	32*	-2	5	0	-10
CN(C)c1ccc(CNC(=O)C2(C)Cc3c(-c4cccc(C(F)(F)F)c4)ccnc3O2)cc1 (centres undefined)	-1	-11	-1	-6	-6	4
COc1ccc(O)c(C(=O)c2coc(=N)c(C(=O)Nc3ccc(SC(F)F)cc3)c2)c1	8	30	-33	28*	0	-13
Cc1cc(C)nc(Nc2nc(C(N)CCc3ccccc3)cs2)n1 (centres undefined)	6	-4	1	0	7	0
Cc1c(CCOC(=O)CC23CC4CC(CC(C4)C2)C3)sc[n+]1Cc1ccccc1	-5	99*	-21	13	-5	-22
CN(C)c1ccc(/C=C/C(=O)c2c(O)c3ccccc3oc2=O)cc1	26*	12	-11	18	30*	-12
CSc1cccc(NS(=O)(=O)c2ccccc2)c1	-4	-3	-6	1	-3	3
COc1ccc(CNc2ncc(-c3ccc(F)cc3)n2C)c2ccccc12	-6	-10	-3	15	-3	0
CC(C)C(=O)N[C@H]1CCC2C3CC=C4C[C@@H](O)CC[C@]4(C)C3CC[C@@]21C (some centres undefined)	4	-17	1	10	-7	11
